# Results reported in ChEMBL document CHEMBL3774334, “New cytotoxic neo-clerodane diterpenoids from Scutellaria strigillosa” (Bioorg Med Chem Lett, 2016).
# Experiments:
# Assay type in all cases: functional, cell-based
# [1] = system: HT-29; assay: Cytotoxicity against human HT-29 cells assessed as growth inhibition after 72 hrs by MTT assay; conditions: HT-29, 72 h
# Procedure, shortened: (§1)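 MTT read-out of cell growth, method as in an earlier report. IC50 is the concentration giving 50% inhibition of cell growth. Etoposide and cisplatin were run as positive controls.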
# [2] = system: P388; assay: Cytotoxicity against mouse P388 cells assessed as growth inhibition after 72 hrs by MTT assay; conditions: P388, 72 h; procedure, shortened: as §1
# [3] = Cytotoxicity against human HONE1 cells assessed as growth inhibition after 72 hrs by MTT assay; conditions: HONE1, 72 h; procedure, shortened: as §1
# [4] = system: MCF7; assay: Cytotoxicity against human MCF7 cells assessed as growth inhibition after 72 hrs by MTT assay; conditions: MCF7, 72 h; procedure, shortened: as §1
structure (smiles),measurement,setting,value
COc1cc([C@@H]2c3cc4c(cc3[C@@H](O[C@@H]3O[C@@H]5CO[C@@H](C)O[C@H]5[C@H](O)[C@H]3O)[C@H]3COC(=O)[C@H]23)OCO4)cc(OC)c1O [ETOPOSIDE],IC50,[1],2 µM
same,IC50,[2],1.3 µM
same,IC50,[3],1.2 µM
same,IC50,[4],2.2 µM
CC1=CCC[C@H]2[C@@]1(C)[C@@H](OC(=O)c1ccccc1)[C@H](OC(=O)C(O)C(C)C)[C@](C)(O)[C@]2(C)/C=C/C1=CC(=O)OC1 (stereo partly specified),IC50,[1],6.4 µM
same,IC50,[2],7.1 µM
same,IC50,[3],3.9 µM
same,IC50,[4],7.7 µM
CC1=CCC[C@H]2[C@@]1(C)[C@@H](OC(=O)c1cccnc1)[C@H](OC(=O)c1ccccc1)[C@]1(C)O[C@]3(COC(=O)C3)C[C@H](OC(=O)c3cccnc3)[C@]21C,IC50,[1],4.7 µM
same,IC50,[2],5.8 µM
same,IC50,[3],3.5 µM
same,IC50,[4],5.7 µM
CC(=O)O[C@H]1[C@H](OC(C)=O)[C@]2(C)O[C@]3(COC(=O)C3)C[C@H](OC(=O)c3ccccc3)[C@]2(C)[C@H]2CCC=C(C)[C@]12C,IC50,[1],4.1 µM
same,IC50,[2],5.2 µM
same,IC50,[3],4.2 µM
same,IC50,[4],6 µM
